Bioassay records from PubChem BioAssay.
This is a sample that favours compounds with a hit; in the whole collection about 3.6% have one here.
pPAFAH inh – inhibitors of human plasma PAF acetylhydrolase (pPAFAH); Q13093; recombinant pPAFAH, FP-rhodamine probe fluorescence polarization; inhibition, % at 3.39 µM; actives 1.5% (n = 330,000);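 active means inhibition above the mean inhibition across the screen plus 3 SD, cut at about 25% in these data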;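 further: inhibitors block binding of the rhodamine activity-based probe so polarization drops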
Target sequence (Q13093 whole entry, looked up): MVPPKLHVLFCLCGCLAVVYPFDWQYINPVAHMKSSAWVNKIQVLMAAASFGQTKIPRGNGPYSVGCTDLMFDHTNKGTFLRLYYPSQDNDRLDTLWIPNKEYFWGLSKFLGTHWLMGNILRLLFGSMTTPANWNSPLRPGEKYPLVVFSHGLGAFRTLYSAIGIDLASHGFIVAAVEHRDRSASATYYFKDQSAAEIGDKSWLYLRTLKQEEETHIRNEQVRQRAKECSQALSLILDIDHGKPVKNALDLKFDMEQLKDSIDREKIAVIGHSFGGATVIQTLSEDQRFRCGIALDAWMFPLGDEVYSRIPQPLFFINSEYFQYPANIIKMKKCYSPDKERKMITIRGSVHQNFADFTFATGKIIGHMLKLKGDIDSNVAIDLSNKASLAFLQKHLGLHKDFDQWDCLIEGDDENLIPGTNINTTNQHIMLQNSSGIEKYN
VIM-2 inhibitor – inhibitors of Pseudomonas aeruginosa VIM-2 metallo-beta-lactamase; purified VIM-2, nitrocefin hydrolysis, epi-absorbance fluorescence; inhibition, % at 5.6 µM; actives 0.89% (n = 290,000); AID 1527;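 active means inhibition above the mean of all tested compounds plus 3 SD, cutoff set per screening run, cut at about 7.5% in these data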;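 further: red hydrolysis product quenches plate fluorescence so inhibitors raise well fluorescence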
IMP-1 inh – inhibitors of Pseudomonas aeruginosa IMP-1 metallo-beta-lactamase | inhibition, % at 5.6 µM | actives 0.45% (n = 290,000) | purified IMP-1, nitrocefin hydrolysis, epi-absorbance fluorescence;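 active means inhibition above the mean plus 3 SD of all compounds in the same screening run, cut at about 4.5% in these data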
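System: purified recombinant IMP-1 beta-lactamase. Medium: Zinc- and detergent-supplemented HEPES buffer, pH 7.1. Compound: one 5.6 µM dose […]. Schedule: 15 min preincubation plus 25 min reaction at 25 °C. Technique: Epi-absorbance fluorescence, 480 nm excitation, 530 nm emission.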
PAFAH1B3 FP inh – PAFAH1B3 (human) inhibition. recombinant PAFAH1B3, FP-rhodamine probe, fluorescence polarization. inhibition, % at 3.39 µM. actives 0.28% (n = 340,000). AID 492972;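 active means inhibition above the screen-wide average of all tested compounds plus 3 SD, cut at about 25% in these data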
Target sequence (Q15102 whole entry, looked up): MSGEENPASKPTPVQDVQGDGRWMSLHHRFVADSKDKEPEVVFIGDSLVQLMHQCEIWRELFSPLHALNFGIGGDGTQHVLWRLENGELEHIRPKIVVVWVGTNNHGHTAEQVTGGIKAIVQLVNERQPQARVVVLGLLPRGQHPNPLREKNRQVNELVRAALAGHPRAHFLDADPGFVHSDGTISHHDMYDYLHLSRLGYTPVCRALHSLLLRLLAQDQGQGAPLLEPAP
PAFAH1B2 FP inh – inhibitors of human PAFAH1B2; P68402; recombinant PAFAH1B2, FP-rhodamine activity probe, fluorescence polarization; inhibition, % at 3.39 µM; actives 1.2% (n = 340,000); AID 492953;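 active means inhibition above the mean of all tested compounds plus 3 SD, cut at about 24% in these data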
PAFAH2 inh – PAFAH2 (human) inhibition; inhibition, % at 3.39 µM; AID 492956; recombinant PAFAH2, FP-rhodamine activity probe, fluorescence polarization; actives 0.99% (n = 340,000); Q99487;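 active means inhibition above the mean over all tested compounds plus 3 SD, cut at about 30% in these data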;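 further: inhibitors block probe labeling of enzyme so polarization drops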
pPAFAH FP conf – confirmation of human plasma PAF acetylhydrolase (pPAFAH) inhibitors | shares compounds with pPAFAH inh | recombinant pPAFAH, FP-Rh probe fluorescence polarization | inhibition, % at 3.39 µM | actives 72% (n = 2,300);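 active means mean inhibition of the triplicate above the hit cutoff set for the earlier primary screen, cut at about 25% in these data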
Large screens that a line does not name were inactive (follow-up assays come after a bar, where shown).

O=S1(=O)c2ccccc2N=NN1Cc1ccc(Cl)cc1	none
CCOc1ccc2oc(C(=O)OCC(=O)NC(=O)NC3CCCC3)c(C)c2c1	none
Cc1ccc(S(=O)(=O)N2CCCCCC2)cc1C(=O)NCc1ccccn1	none
CC(=O)Oc1ccccc1C(=O)C=Cc1cccc([N+](=O)[O-])c1	none (no result: pPAFAH inh, VIM-2 inhibitor, IMP-1 inh)
COc1ccc(NS(=O)(=O)c2ccc(O)c(NC(=O)c3cc4c(C)nn(-c5ccc(F)cc5)c4s3)c2)cc1	pPAFAH inh 36.0 | pPAFAH FP conf 29.5
CC(=O)Nc1cccc2ncccc12	pPAFAH inh 54.9 | pPAFAH FP conf inactive
CCOC(=O)C(C(C)=O)c1c(Br)c(O)c(O)c2c(C(=O)c3ccc(C)cc3)coc12 (configuration not stated)	pPAFAH inh 47.1 | pPAFAH FP conf 34.7
Cc1c(C(=O)OCC(=O)NC(=O)NC2CCCCC2)cccc1[N+](=O)[O-]	none (no result: VIM-2 inhibitor, IMP-1 inh)
CCCNC(=O)c1ccc(N2CC3CC(C2)c2cccc(=O)n2C3)c(NC(=O)Nc2ccc(CC)cc2)c1 (configuration not stated)	pPAFAH inh 87.9 | pPAFAH FP conf 92.0
O=C(/C=C/c1ccccc1)Nc1cccc(C(=O)NCCCCc2ccccc2)c1	none (no result: pPAFAH inh, VIM-2 inhibitor, IMP-1 inh)
O=S(=O)(Nc1ccccn1)c1ccc(C(F)(F)F)cc1Cl	none
CCCc1ccc(C(=O)CCC(=O)NNC(=O)c2ccncc2)cc1	none
CN1CCC(OC(=O)c2ccccc2)CC1	none
Cc1c(NC(=S)N/N=C/c2cc([N+](=O)[O-])ccc2O)c(=O)n(-c2ccccc2)n1C	pPAFAH inh 47.2 | pPAFAH FP conf inactive
Oc1ccccc1-c1nc(NCc2ccco2)c2ccccc2n1	none
COc1ccc(C2CC2/C(C)=N/OC(=O)C2CC2)cc1 (configuration not stated)	none
S=c1[nH]nc(-c2ccco2)n1/N=C/c1cccc(Cl)c1Cl	none
Cc1nnc(NC(=O)c2sc3nc(-c4cccs4)cc(C(F)(F)F)c3c2N)s1	pPAFAH inh 69.7 | pPAFAH FP conf 73.1
CCc1ccc(-c2csc3ncn(CC(=O)NCc4ccco4)c(=O)c23)cc1	none
CC(/C=N/NC(=O)Cc1cc(=O)[nH][nH]1)=C\c1ccccc1	pPAFAH inh 53.8 | pPAFAH FP conf inactive
CCN(CC(=O)Nc1c(F)cccc1F)C(=O)c1n[nH]c2ccccc12	none
S=c1[nH]nc(C2COc3ccccc3O2)o1 (configuration not stated)	pPAFAH inh 44.3 | pPAFAH FP conf inactive
COc1ccc2[nH]c(=O)c(CN(C3CCCCC3)C(c3nnnn3Cc3ccco3)C(C)C)cc2c1 (configuration not stated)	pPAFAH inh 36.5 | pPAFAH FP conf 27.7
COc1ccc(C(=O)c2ccc([N+](=O)[O-])cc2)c(OC)c1OC	none (no result: pPAFAH inh, VIM-2 inhibitor, IMP-1 inh)
COCCCNC(=O)c1cc2c(-c3cccc(OC)c3)nn(C)c2s1	none
CC1CCN(C(=O)CSc2nc(=O)n3ccccc3n2)CC1	none (no result: VIM-2 inhibitor, IMP-1 inh)
O=C(Nc1cccc(-c2csc(Nc3ccc(Cl)cc3)n2)c1)c1cc([N+](=O)[O-])cc(C(F)(F)F)c1	pPAFAH inh 40.5, PAFAH1B3 FP inh 49.4, PAFAH1B2 FP inh 39.3, PAFAH2 inh 52.5 (no result: VIM-2 inhibitor, IMP-1 inh) | pPAFAH FP conf inactive
O=C1c2cccc3cccc(c23)C(=O)N1CCN1CCN(C(=S)Nc2ccc(F)cc2)CC1	none (no result: PAFAH1B3 FP inh, PAFAH1B2 FP inh, PAFAH2 inh)
Cc1ccc(N2CCN(C(=S)c3ccc(-c4cccc([N+](=O)[O-])c4)o3)CC2)cc1	none
CCN(c1ccccc1)S(=O)(=O)c1ccc(Cl)c(NC(=O)CN(C)Cc2cccc(F)c2)c1	none (no result: pPAFAH inh, VIM-2 inhibitor, IMP-1 inh)
COc1cccc(NC(=O)Nc2cc(C(=O)NC(C)C)ccc2N2CC3CC(C2)c2cccc(=O)n2C3)c1 (configuration not stated)	pPAFAH inh 73.7 | pPAFAH FP conf 75.5
Nc1ccc2nc(-c3cccnc3)[nH]c2c1	pPAFAH inh 39.5 | pPAFAH FP conf inactive
CN(C)c1ccc(O)c2c1CC1CC3[C@@H](N(C)C)C(=O)C(C(N)=O)=C(O)[C@]3(O)C(=O)C1=C2O (some centres not stated)	pPAFAH inh 53.4, PAFAH1B3 FP inh 29.4, PAFAH2 inh 33.0 | pPAFAH FP conf inactive
CCN(CC(=O)NCc1cccs1)C(=O)c1cccc(S(=O)(=O)Nc2ccc(F)cc2)c1	none (no result: pPAFAH inh, VIM-2 inhibitor, IMP-1 inh)
COc1cc(C(=S)N2CCN(c3ccccc3Cl)CC2)cc(O)c1O	pPAFAH inh 41.6 | pPAFAH FP conf 63.7
COc1ccc(-c2[nH]ncc2N=Nc2ccccc2)cc1	pPAFAH inh 49.5 | pPAFAH FP conf inactive
O=S(=O)(Nc1ccc(N=Nc2ccccc2)cc1)c1ccccc1	pPAFAH inh 67.1 | pPAFAH FP conf 70.3
CN1CCN(CCCN2c3ccccc3Sc3ccc(C(F)(F)F)cc32)CC1	pPAFAH inh 37.5 | pPAFAH FP conf 30.3
CS(=O)(=O)c1ccc(C(=O)OCC(=O)NCc2cccs2)cc1[N+](=O)[O-]	pPAFAH inh 35.5, PAFAH2 inh 37.7 (no result: VIM-2 inhibitor, IMP-1 inh) | pPAFAH FP conf inactive
Cc1ccc(-c2nn(-c3ccccc3)cc2C2CC(c3cccs3)=NN2C(=O)CCCC(=O)O)cc1 (configuration not stated)	pPAFAH inh 39.8 | pPAFAH FP conf inactive
NC(=O)CSc1nc2cc(S(=O)(=O)N3CCOCC3)ccc2o1	none (no result: VIM-2 inhibitor, IMP-1 inh)
Cc1ccc(NS(=O)(=O)c2ccc(N3CCN(c4ccc(O)cc4)CC3)c([N+](=O)[O-])c2)c(C)c1	pPAFAH inh 56.7 | pPAFAH FP conf 46.1
NC(=O)Cn1c(=O)n(Cc2ccco2)c(=O)c2c3c(sc21)CCCCC3	pPAFAH inh 36.4 | pPAFAH FP conf inactive
O=[N+]([O-])c1ccc(Nc2ccccc2)c2nonc12	none
CC(C)C[C@@H](CNCC(=O)[C@H](CC(C)C)NC(=O)c1[nH]cnc1C(=O)N[C@@H](C)CN)NC(=O)c1nc[nH]c1C(=O)N[C@@H](CC(=O)O)C(=O)O	none (no result: pPAFAH inh, VIM-2 inhibitor, IMP-1 inh)
O=C1COc2ccc(C(=O)COC(=O)/C=C/c3ccc(Br)o3)cc2N1	pPAFAH inh 38.5 (no result: VIM-2 inhibitor, IMP-1 inh) | pPAFAH FP conf inactive
COc1cccc(CNC(=O)C2CCN(S(=O)(=O)N3CCC(C)CC3)CC2)c1	none
COc1cc(/C=N/NC(=O)c2ccc(CN3C(=O)c4cccc5cccc3c45)cc2)cc(OC)c1O	pPAFAH inh 38.4 | pPAFAH FP conf inactive
